Experiments:
[1] = Cell cycle arrest in human SU86.86 cells assessed as accumulation at G1 phase at 15 uM after 36 hrs; assay type: functional, cell-based; settings: SU.86.86
How it was run: (§1)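 Cells grown in DMEM with 10% fetal calf serum and L-glutamine, then exposed to diluent or compound at 15 µM final for 36 h. Fixed in 50% ethanol, rehydrated, RNase-treated and stained with 50 µg/mL propidium iodide in 0.1% sodium citrate. Flow cytometry (≥20 000 events per sample) gave the percentage of cells in G1, S and G2/M.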

BXPC-3 [2] = assay: Cell cycle arrest in human BXPC3 cells assessed as accumulation at S phase at 15 uM after 36 hrs; assay type: functional; how it was run: as §1
BXPC-3 [3] = assay: Cell cycle arrest in human BXPC3 cells assessed as accumulation at G1 phase at 15 uM after 36 hrs; assay type: functional; how it was run: as §1
MIA PaCa-2 [4] = assay: Cell cycle arrest in human MiaPaCa2 cells assessed as accumulation at G1 phase at 15 uM after 36 hrs; assay type: functional; how it was run: as §1
[5] = Growth inhibition of human SU86.86 cells after 72 hrs by MTT assay; assay type: functional, cell-based; settings: SU.86.86, 72 h
How it was run: (§2)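 Cells maintained in DMEM with 10% fetal calf serum plus L-glutamine, then exposed over 72 h to a range of compound concentrations. Viability read by MTT; percent growth inhibition determined and IC50 estimated from the MTT data.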

MIA PaCa-2 [6] = assay: Cell cycle arrest in human MiaPaCa2 cells assessed as accumulation at S phase at 15 uM after 36 hrs; assay type: functional; how it was run: as §1
SU.86.86 [7] = assay: Induction of apoptosis in human SU86.86 cells at 15 uM after 48 hrs; assay type: functional
MIA PaCa-2 [8] = assay: Growth inhibition of human MiaPaCa2 cells after 72 hrs by MTT assay; assay type: functional, cell-based; settings: MIA PaCa-2, 72 h; how it was run: as §2
BXPC-3 [9] = assay: Induction of apoptosis in human BXPC3 cells at 15 uM after 48 hrs; assay type: functional
How it was run: (§3)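 BXPC-3 cells exposed to diluent or compound for 48 h, then collected and nuclei stained with Hoechst. Three hundred nuclei per field scored as apoptotic when the nucleus was fragmented into multiple discrete fragments; result expressed as percentage of cells in apoptosis.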

BXPC-3 [10] = assay: Cell cycle arrest in human BXPC3 cells assessed as accumulation at G2/M phase at 15 uM after 36 hrs; assay type: functional; how it was run: as §1
BXPC-3 [11] = assay: Growth inhibition of human BXPC3 cells after 72 hrs by MTT assay; assay type: functional, cell-based; settings: BXPC-3, 72 h; how it was run: as §2
[12] = Cell cycle arrest in human SU86.86 cells assessed as accumulation at G2/M phase at 15 uM after 36 hrs; assay type: functional, cell-based; settings: SU.86.86; how it was run: as §1
MIA PaCa-2 [13] = assay: Induction of apoptosis in human MiaPaCa2 cells at 15 uM after 48 hrs; assay type: functional
MIA PaCa-2 [14] = assay: Cell cycle arrest in human MiaPaCa2 cells assessed as accumulation at G2/M phase at 15 uM after 36 hrs; assay type: functional; how it was run: as §1
[15] = Cell cycle arrest in human SU86.86 cells assessed as accumulation at S phase at 15 uM after 36 hrs; assay type: functional, cell-based; settings: SU.86.86; how it was run: as §1
BXPC-3 [16] = assay: Induction of apoptosis in human BXPC3 cells at 25 uM after 48 hrs; assay type: functional; how it was run: as §3
SU.86.86 [17] = assay: Induction of apoptosis in human SU86.86 cells at 25 uM after 48 hrs; assay type: functional
MIA PaCa-2 [18] = assay: Induction of apoptosis in human MiaPaCa2 cells at 25 uM after 48 hrs; assay type: functional
MIA PaCa-2 [19] = assay: Induction of apoptosis in human MiaPaCa2 cells at 50 uM after 48 hrs; assay type: functional
SU.86.86 [20] = assay: Induction of apoptosis in human SU86.86 cells 50 uM after 48 hrs; assay type: functional
BXPC-3 [21] = assay: Induction of apoptosis in human BXPC3 cells 50 uM after 48 hrs; assay type: functional; how it was run: as §3

IC50 (MIA PaCa-2 [8]) [µM] | IC50 (BXPC-3 [11]) [µM] | Compound | Activity [1] [%] | Activity (BXPC-3 [2]) [%] | Activity (BXPC-3 [3]) [%] | Activity (MIA PaCa-2 [4]) [%] | IC50 [5] [µM] | Activity (MIA PaCa-2 [6]) [%] | Activity (SU.86.86 [7]) [%] | Activity (BXPC-3 [9]) [%] | Activity (BXPC-3 [10]) [%] | Activity [12] [%] | Activity (MIA PaCa-2 [13]) [%] | Activity (MIA PaCa-2 [14]) [%] | Activity [15] [%] | further results
11 | 14 | CCN(CC)C(=O)c1ccc2c(NCCc3c[nH]c4ccccc34)c3ccccc3nc2c1 | 60 | 20 | 76 | 32 | 10 | 50 | 17 | 40 | 4 | 16 | 42 | 18 |  | 
6 | 12 | CN1CCN(C(=O)c2ccc3c(NCCc4c[nH]c5ccccc45)c4ccccc4nc3c2)CC1 | 50 | 12 | 81 | 29 | 8 | 51 | 34 | 44 | 7 | 24 | 20 | 20 | 26 | 
1 | 7 | CN1CCN(C(=O)c2ccc3c(NC4CCN(Cc5ccccc5)CC4)c4ccccc4nc3c2)CC1 | 53 | 16 | 77 | 28 | 6 | 52 |  |  | 7 | 18 |  | 20 | 29 | Activity (BXPC-3 [16]): 52%; Activity (SU.86.86 [17]): 30%; Activity (MIA PaCa-2 [18]): 36%
4 |  | CN1CCN(C(=O)c2cccc3c(NCCc4c[nH]c5ccccc45)c4ccccc4nc23)CC1 | 56 | 10 | 83 | 32 | 10 | 47 |  |  | 7 | 17 |  | 21 | 27 | Activity (MIA PaCa-2 [19]): 29%; Activity (SU.86.86 [20]): 23%; Activity (BXPC-3 [21]): 32%

Source: ChEMBL document CHEMBL1140717, “Acridine-based agents with topoisomerase II activity inhibit pancreatic cancer cell proliferation and induce apoptosis” (J Med Chem, 2008)
